In article PMC10950693 (International Journal for Parasitology: Drugs and Drug …, 2024) one finds CC50 data, which are given here for two molecules.

SMILES strings stand for the structures.

The nature of the data set: Cytotoxicity against murine macrophages, alamarBlue, 24 h. Particulars: mouse, J774A.1 murine macrophages. It is filed as cell-based. In outline: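 J774A.1 macrophages were kept in DMEM with 10% FBS at 37 °C, 5% CO2. Cells were seeded at 10^4/well and allowed 3–4 h to adhere. Serial dilutions were added with 10% alamarBlue for 24 h at 37 °C, 5% CO2, then fluorescence was read. CC50 was derived by four-parameter variable-slope nonlinear regression.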
A general note: Resazurin is reduced to fluorescent resorufin, in cell work by metabolically active cells.

In the case of `O=C(Cn1ccnc1[N+](=O)[O-])NCc1ccccc1` [B, benznidazole], the CC50 (as a rule, the concentration at which the toxic effect on the cells reaches its halfway point) at 24 h stood at 399.9 ± 1.4 µM.
For the molecule `CCCCCCCCCCCCCCCCOP(=O)([O-])OCC[N+](C)(C)C` [M, miltefosine], half-maximal cytotoxicity (CC50 at 24 h) was put at 72.2 ± 8.85 µM.
